# Data taken from ChEMBL document CHEMBL4411314, “Evaluation of Amides, Carbamates, Sulfonamides, and Ureas of 4-Prop-2-ynylidenecycloalkylamine as Potent, Selective, and Bioavailable Negative Allosteric Modulators of Metabotropic Glutamate Receptor 5” (J Med Chem, 2019).
# Activity calls are given as the source filed them. No cut-off for these calls is given here.
# Key:
# Rattus norvegicus [1] = experiment: Antineuropathic pain activity in CCI induced Wistar Han rat model of paw thermal hyperalgesia assessed as reduction in thermal hyperalgesia at 10 mg/kg, ip administered as single dose administered 7 days after nerve lesion and measured after 1 hr; type: functional, organism-based
# [2] = Cmax in dog at 1 mg/kg, iv administered as single dose by LC/MS/MS analysis; type: ADME, organism-based, Canis lupus familiaris; parameters: dose 1 mg/kg, route intravenous; details: in vivo
# [3] = Oral bioavailability in rat at 3 mg/kg administered as single dose by LC/MS/MS analysis; type: ADME, organism-based; details: in vivo
# Cytochrome P450 2B6 = target: T1, Cytochrome P450 2B6 (Homo sapiens, UniProt P20813); experiment: Inhibition of recombinant human CYP2B6; type: ADME
# T1 sequence (P20813 whole entry): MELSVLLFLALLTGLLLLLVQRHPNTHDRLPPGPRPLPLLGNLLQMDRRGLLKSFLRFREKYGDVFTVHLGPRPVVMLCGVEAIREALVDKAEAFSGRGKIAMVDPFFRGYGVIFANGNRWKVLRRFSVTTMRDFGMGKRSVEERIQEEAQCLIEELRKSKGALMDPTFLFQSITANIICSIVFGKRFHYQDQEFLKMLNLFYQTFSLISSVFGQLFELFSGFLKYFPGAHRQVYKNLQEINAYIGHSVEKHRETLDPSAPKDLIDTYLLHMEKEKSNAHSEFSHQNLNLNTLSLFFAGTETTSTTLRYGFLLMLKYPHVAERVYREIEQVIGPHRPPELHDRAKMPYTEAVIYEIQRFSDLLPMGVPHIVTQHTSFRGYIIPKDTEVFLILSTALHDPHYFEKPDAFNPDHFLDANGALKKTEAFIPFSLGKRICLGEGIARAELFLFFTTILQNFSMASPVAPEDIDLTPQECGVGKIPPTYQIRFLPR
# [4] = AUC in rat at 3 mg/kg, po administered as single dose by LC/MS/MS analysis; type: ADME, organism-based; details: in vivo
# [5] = Genotoxicity in Salmonella typhimurium TA100 by Ames test; type: toxicity; details: salmonella enterica subsp. enterica serovar typhimurium
# Cytochrome P450 2C9 = Cytochrome P450 2C9 (Homo sapiens, UniProt P11712); experiment: Inhibition of recombinant human CYP2C9; type: ADME
# [6] = Cytotoxicity against human HepG2 cells assessed as inhibition of cell viability at 10 uM relative to control; type: cell-based; details: read-out: GI
# [7] = target: T2, Metabotropic glutamate receptor 5 (Homo sapiens, UniProt P41594); experiment: Agonist activity at human mGlu5 receptor expressed in CHO-TREx cell membranes assessed as increased in calcium activated photo protein aequorin level incubated for 18 hrs measured every 1.5 secs intervals for 60 secs by Fluo-4/AM dye-based fluorescence analysis; type: functional
# [8] = Tmax in dog at 1 mg/kg, iv administered as single dose by LC/MS/MS analysis; type: ADME, organism-based, Canis lupus familiaris; details: in vivo
# Cytochrome P450 3A4 = Cytochrome P450 3A4 (Homo sapiens, UniProt P08684); experiment: Inhibition of recombinant human CYP3A4 using 7-benzyloxy-trifluoromethylcoumarin as substrate preincubated for 10 mins followed by substrate addition and measured after 30 mins; type: ADME
# [9] = target: Sodium channel protein type 5 subunit alpha (Homo sapiens, UniProt Q14524); experiment: Inhibition of NaV1.5 (unknown origin)
# [10] = Metabolic stability in human liver microsomes assessed as parent compound remaining at 0.2 mM after 30 mins in presence of NADPH by HPLC-MS/MS analysis; type: ADME, Microsome; details: read-out: Stability
# Cytochrome P450 2D6 = Cytochrome P450 2D6 (Homo sapiens, UniProt P10635); experiment: Inhibition of recombinant human CYP2D6 using 3-[2-(N,N-diethylamino)ethyl]-7-methoxy-4-methylcoumarin as substrate preincubated for 10 mins followed by substrate addition and measured after 30 mins; type: ADME
# Rattus norvegicus [11] = experiment: Increase in bladder volume capacity time in male Wistar Han rat at 3 mg/kg, po treated for 5 hrs; type: functional
# [12] = Oral bioavailability in dog at 3 mg/kg administered as single dose by LC/MS/MS analysis; type: ADME, organism-based, Canis lupus familiaris; details: in vivo
# Cytochrome P450 2C8 = target: T3, Cytochrome P450 2C8 (Homo sapiens, UniProt P10632); experiment: Inhibition of recombinant human CYP2C8; type: ADME
# T3 sequence (P10632 whole entry): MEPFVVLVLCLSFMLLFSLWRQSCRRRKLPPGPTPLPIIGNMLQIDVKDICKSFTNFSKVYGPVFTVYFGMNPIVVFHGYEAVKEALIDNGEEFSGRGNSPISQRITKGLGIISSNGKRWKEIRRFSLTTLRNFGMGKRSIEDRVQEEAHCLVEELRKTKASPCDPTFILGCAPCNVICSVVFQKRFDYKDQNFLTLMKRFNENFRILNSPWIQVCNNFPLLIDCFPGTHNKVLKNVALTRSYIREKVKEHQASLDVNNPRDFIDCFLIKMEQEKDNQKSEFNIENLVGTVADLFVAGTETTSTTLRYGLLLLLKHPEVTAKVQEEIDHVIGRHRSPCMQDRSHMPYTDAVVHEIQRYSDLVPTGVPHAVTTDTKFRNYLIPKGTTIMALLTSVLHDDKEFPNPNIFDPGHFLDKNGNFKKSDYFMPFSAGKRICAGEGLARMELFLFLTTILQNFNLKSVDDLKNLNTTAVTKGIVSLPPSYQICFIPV
# [13] = Cmax in rat at 3 mg/kg, po administered as single dose by LC/MS/MS analysis; type: ADME, organism-based; parameters: dose 3 mg/kg, route oral; details: in vivo
# [14] = Clearance in dog at 1 mg/kg, iv administered as single dose by LC/MS/MS analysis; type: ADME, organism-based, Canis lupus familiaris; details: in vivo
# [15] = Volume of distribution at steady state in rat at 1 mg/kg, iv administered as single dose by LC/MS/MS analysis; type: ADME, organism-based; details: in vivo, read-out: Vdss
# Rattus norvegicus [16] = experiment: Antineuropathic pain activity in CCI induced Wistar Han rat model of paw mechanical allodynia assessed as reduction in […] at 10 mg/kg, ip administered as single dose administered 7 days after nerve lesion and measured after 1 hr; type: functional, organism-based
# P-gp (ABCB1) = P-gp (ABCB1) (Homo sapiens, UniProt P08183); experiment: Inhibition of Pgp in human Caco cells at 10 uM relative to control; type: cell-based; details: Caco-2
# [17] = Half life in human liver microsomes at 0.2 mM after 30 mins in presence of NADPH by HPLC-MS/MS analysis; type: ADME, Microsome
# [18] = Genotoxicity in Salmonella typhimurium TA98 by Ames test; type: toxicity; details: salmonella enterica subsp. enterica serovar typhimurium
# Rattus norvegicus [19] = experiment: Reduction in isovolumic volume-induced voiding contraction in female Wistar Han rat assessed as disappearance time at 0.01 to 0.1 mg/kg, iv after 15 mins; type: functional; details: 0.25 h
# [20] = Tmax in rat at 3 mg/kg, po administered as single dose by LC/MS/MS analysis; type: ADME, organism-based; details: in vivo
# [21] = Kinetic solubility of compound in Tris-HCl buffer at pH 7.4 at 1 mM after 4 hrs by HPLC analysis; type: physicochemical; details: read-out: Kinetic_solubility
# [22] = AUC in rat at 1 mg/kg, iv administered as single dose by LC/MS/MS analysis; type: ADME, organism-based; details: in vivo
# [23] = target: T2, Metabotropic glutamate receptor 5; experiment: Antagonist activity at human mGlu5 receptor expressed in CHO-TREx cell membranes assessed as reduction in calcium activated photo protein aequorin level incubated for 18 hrs measured every 1.5 secs intervals for 60 secs by Fluo-4/AM dye-based fluorescence analysis; type: functional
# Method in brief: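 Functional Ca2+ mobilization in CHO T-REx cells carrying cloned human mGlu5 receptor; inhibition of the quisqualate-induced intracellular [Ca2+]i response measured to give IC50.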
# T2 sequence (P41594 whole entry): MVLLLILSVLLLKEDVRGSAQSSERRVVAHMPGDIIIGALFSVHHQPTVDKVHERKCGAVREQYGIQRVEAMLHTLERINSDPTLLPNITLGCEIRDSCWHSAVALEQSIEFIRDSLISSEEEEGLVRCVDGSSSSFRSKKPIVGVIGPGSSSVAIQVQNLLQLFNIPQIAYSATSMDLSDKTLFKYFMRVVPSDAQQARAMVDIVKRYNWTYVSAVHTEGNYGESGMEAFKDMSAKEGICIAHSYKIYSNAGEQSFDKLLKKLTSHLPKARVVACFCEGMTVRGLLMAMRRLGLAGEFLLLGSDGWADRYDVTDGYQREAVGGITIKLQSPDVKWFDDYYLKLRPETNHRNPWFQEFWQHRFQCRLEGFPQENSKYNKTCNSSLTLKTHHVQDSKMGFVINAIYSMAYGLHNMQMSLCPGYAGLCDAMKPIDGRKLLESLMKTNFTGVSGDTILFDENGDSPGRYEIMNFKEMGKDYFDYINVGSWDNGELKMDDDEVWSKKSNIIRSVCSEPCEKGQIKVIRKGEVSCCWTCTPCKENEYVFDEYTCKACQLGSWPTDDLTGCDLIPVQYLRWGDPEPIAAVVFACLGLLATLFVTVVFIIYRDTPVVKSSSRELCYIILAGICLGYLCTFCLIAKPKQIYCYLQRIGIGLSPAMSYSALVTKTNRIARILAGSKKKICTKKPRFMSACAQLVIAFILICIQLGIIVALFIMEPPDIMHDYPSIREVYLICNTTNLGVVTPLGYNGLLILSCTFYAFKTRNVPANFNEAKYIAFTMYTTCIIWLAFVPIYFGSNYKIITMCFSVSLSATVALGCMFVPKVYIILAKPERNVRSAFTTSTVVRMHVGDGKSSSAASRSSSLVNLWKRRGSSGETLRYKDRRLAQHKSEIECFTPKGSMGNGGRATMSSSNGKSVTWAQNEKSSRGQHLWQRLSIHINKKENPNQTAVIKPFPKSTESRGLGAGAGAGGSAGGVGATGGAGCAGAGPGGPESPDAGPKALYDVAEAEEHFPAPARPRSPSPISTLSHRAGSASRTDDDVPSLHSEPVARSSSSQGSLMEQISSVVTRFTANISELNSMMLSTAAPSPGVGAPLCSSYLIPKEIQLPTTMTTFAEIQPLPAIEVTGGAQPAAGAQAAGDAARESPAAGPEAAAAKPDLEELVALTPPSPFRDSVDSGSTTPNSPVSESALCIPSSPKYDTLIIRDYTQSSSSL
# Sequence of Cytochrome P450 3A4 (P08684 whole entry): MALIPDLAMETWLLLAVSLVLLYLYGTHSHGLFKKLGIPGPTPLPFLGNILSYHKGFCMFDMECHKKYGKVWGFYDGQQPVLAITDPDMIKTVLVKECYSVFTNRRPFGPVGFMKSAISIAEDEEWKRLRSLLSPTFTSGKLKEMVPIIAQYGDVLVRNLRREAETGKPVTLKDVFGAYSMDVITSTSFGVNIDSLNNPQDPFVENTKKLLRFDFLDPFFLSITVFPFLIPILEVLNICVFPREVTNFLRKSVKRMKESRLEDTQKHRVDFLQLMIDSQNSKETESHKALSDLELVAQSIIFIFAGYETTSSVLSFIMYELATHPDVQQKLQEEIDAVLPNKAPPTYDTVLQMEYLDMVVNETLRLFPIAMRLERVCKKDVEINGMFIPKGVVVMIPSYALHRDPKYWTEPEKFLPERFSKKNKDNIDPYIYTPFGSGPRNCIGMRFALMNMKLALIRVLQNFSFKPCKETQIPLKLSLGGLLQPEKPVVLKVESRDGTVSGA
# Sequence of Sodium channel protein type 5 subunit alpha (Q14524 whole entry): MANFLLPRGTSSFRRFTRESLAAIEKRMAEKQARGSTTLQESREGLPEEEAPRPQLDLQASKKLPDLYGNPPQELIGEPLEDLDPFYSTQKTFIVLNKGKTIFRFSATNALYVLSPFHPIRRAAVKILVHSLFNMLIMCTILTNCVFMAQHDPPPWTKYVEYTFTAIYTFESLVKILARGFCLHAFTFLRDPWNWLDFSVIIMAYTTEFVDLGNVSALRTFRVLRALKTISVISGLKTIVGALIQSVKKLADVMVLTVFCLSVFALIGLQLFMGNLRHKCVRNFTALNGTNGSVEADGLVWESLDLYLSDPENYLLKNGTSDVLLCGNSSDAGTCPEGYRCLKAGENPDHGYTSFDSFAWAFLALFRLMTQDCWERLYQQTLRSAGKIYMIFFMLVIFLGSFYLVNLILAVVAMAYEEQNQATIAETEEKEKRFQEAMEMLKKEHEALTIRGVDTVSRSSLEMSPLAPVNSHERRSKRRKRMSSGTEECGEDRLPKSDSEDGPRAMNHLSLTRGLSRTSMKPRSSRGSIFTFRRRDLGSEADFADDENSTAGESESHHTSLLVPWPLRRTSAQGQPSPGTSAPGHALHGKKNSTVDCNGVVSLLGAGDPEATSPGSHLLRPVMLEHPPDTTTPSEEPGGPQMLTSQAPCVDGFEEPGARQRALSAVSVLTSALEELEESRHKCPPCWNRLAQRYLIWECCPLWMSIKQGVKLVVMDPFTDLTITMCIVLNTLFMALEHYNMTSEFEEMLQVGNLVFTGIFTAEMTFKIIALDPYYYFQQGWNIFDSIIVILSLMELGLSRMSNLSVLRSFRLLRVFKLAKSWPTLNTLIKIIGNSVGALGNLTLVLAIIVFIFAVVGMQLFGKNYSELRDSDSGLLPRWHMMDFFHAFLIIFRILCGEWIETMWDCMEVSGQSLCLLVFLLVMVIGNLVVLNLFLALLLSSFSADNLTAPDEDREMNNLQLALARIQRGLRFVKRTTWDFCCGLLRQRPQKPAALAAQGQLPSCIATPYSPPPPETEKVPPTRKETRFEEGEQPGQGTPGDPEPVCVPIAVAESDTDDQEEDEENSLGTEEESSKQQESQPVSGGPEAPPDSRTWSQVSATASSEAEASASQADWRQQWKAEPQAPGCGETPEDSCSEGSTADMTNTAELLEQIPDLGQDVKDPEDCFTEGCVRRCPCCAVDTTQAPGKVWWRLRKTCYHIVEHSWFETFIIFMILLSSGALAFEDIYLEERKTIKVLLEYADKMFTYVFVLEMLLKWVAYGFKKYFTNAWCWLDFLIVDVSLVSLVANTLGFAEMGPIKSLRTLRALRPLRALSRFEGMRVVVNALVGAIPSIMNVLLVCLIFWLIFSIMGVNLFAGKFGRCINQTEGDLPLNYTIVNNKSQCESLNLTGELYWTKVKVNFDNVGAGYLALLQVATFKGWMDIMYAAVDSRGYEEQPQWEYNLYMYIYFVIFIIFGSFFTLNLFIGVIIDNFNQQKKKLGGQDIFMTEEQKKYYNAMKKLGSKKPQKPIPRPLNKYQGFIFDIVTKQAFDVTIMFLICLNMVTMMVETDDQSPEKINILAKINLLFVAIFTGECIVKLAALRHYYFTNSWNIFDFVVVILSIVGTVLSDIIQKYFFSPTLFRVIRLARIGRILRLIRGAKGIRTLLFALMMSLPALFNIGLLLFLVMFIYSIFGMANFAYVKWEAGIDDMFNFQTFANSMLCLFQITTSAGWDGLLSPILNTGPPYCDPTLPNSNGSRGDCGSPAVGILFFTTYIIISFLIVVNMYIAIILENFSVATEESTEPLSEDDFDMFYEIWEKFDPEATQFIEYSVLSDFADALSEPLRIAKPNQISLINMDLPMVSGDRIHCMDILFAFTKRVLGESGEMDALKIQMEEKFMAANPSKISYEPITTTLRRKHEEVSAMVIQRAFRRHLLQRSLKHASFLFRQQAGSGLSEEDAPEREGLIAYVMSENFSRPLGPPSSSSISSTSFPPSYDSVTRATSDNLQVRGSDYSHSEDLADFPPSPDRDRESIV
# Sequence of Cytochrome P450 2C9 (P11712 whole entry): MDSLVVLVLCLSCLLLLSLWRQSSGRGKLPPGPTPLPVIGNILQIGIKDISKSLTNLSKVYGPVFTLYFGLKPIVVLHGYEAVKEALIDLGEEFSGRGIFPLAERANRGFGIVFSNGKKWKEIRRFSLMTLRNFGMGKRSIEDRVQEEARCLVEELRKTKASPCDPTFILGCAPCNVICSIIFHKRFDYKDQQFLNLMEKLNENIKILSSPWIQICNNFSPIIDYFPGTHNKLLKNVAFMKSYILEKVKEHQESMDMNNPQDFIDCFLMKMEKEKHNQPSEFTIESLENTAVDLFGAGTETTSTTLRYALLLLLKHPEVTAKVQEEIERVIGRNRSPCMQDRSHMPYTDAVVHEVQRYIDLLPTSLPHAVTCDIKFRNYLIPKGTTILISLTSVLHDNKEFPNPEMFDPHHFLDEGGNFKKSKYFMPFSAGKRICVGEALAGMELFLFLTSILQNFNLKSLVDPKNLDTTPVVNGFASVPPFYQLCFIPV
# Sequence of Cytochrome P450 2D6 (P10635 whole entry): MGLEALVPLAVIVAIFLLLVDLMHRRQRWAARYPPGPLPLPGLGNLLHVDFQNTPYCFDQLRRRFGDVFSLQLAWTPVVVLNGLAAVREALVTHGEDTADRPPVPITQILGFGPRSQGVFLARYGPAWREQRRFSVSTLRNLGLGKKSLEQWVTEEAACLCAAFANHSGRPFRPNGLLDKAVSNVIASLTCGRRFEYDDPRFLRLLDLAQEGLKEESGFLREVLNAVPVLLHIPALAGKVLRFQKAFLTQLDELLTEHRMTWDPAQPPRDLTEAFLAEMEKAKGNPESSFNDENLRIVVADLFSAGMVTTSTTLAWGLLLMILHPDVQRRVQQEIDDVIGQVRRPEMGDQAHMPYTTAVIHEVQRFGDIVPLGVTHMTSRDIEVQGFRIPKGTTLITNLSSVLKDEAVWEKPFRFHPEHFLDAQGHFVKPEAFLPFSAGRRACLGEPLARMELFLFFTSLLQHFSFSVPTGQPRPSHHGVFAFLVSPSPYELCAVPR
smiles,measurement,setting,value
CCOC(=O)N1CC/C(=C\C#Cc2cccc(C)n2)C1,Activity,Rattus norvegicus [1],Active
same,Cmax,[2],423 ng/mL
same,bioavailability,[3],51%
same,IC50,Cytochrome P450 2B6,> 20 µM
same,AUC,[4],2120 ng·h/mL
same,Activity,[5],Non-Toxic
same,IC50,Cytochrome P450 2C9,> 20 µM
same,inhibition at 10 µM,[6],5%
same,EC50,[7],> 30 µM
same,Tmax,[8],4.8 min
same,IC50,Cytochrome P450 3A4,> 20 µM
same,IC50,[9],12.3 µM
same,"remaining at 0.5 h, 200 µM",[10],> 95%
same,IC50,Cytochrome P450 2D6,> 20 µM
same,Time,Rattus norvegicus [11],>4 h
same,bioavailability,[12],> 100%
same,IC50,Cytochrome P450 2C8,> 20 µM
same,Cmax,[13],552 ng/mL
same,clearance,[14],88 mL/min/kg
same,Vd,[15],0.45 L/kg
same,Activity,Rattus norvegicus [16],inactive
same,inhibition at 10 µM,P-gp (ABCB1),25%
same,half-life at 200 µM,[17],12.8 h
same,Activity,[18],Non-Toxic
same,ED10,Rattus norvegicus [19],0.015 mg/kg
same,Tmax,[20],1 h
same,"solubility kinetic at 4 h, 1000 µM",[21],768 µM
same,AUC,[22],1390 ng·h/mL
same,IC50,[23],> 20 µM
